The text below walks through data of ChEMBL document CHEMBL3352608, “Medicinal chemistry optimization of antiplasmodial imidazopyridazine hits from high throughput screening of a softfocus kinase library: part 2” (J Med Chem, 2014).

Data set [1] is described as follows: Aqueous solubility of the compound at pH 6.5. It is filed as physicochemical. The following applies: buffer.
Data set [2] relates to Liver microsome. Briefly: Metabolic stability in human liver microsomes assessed as compound remaining after 30 mins. It counts as ADME. The conditions noted are these: 0.5 h. The gist of the method:
(§1)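 One-point microsomal stability test: compound incubated 30 min with human, rat or mouse liver microsomes; percentage of parent remaining measured.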
In general terms: Microsomes from liver hold many membrane-bound enzymes, among them those of drug oxidation.

Data set [3] deals with Liver microsome. Briefly: Metabolic stability in rat liver microsomes assessed as compound remaining after 30 mins. It counts as ADME. The following applies: 0.5 h. A digest of the protocol:
as §1

Data set [4] can be described thus: Aqueous solubility of the compound at pH 2. It is filed as physicochemical. The following applies: buffer.
Another data set concerns Liver. The data set is described as follows: Metabolic stability in mouse liver microsomes assessed as compound remaining after 30 mins. It is filed as ADME. The conditions noted are these: 0.5 h. A digest of the protocol:
as §1

Data set [5] has as its system Plasmodium falciparum. The data set is described as follows: Antiplasmodial activity against Plasmodium falciparum NF54 by [3H]hypoxanthine incorporation assay. It counts as functional, organism-based. A digest of the protocol: (§2)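 Modified [3H]-hypoxanthine incorporation assay on P. falciparum asexual cultures, chloroquine and artesunate as references in every run. IC50 values are means of ≥2 independent experiments; individual values mostly within 2-fold (maximum 3-fold).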

Data set [6] deals with Plasmodium falciparum. The data set is described as follows: Antiplasmodial activity against Plasmodium falciparum K1 by [3H]hypoxanthine incorporation assay. It is filed as functional, organism-based. The gist of the method: as §2
Data set [7] has as its system CHO cells (Cricetulus griseus). Briefly: Selectivity index, ratio of IC50 for Chinese hamster CHO cells to IC50 for Plasmodium falciparum.
For the next data set, the system named is CHO. Briefly: Cytotoxicity against CHO cells. The following applies: chinese hamster. It is filed as cell-based, Cricetulus griseus.
For data set [8], the system named is CHO cells (Cricetulus griseus). Briefly: Cytotoxicity against Chinese hamster CHO cells.
The nature of data set [9]: Selectivity index, ratio of IC50 for CHO cells to IC50 for Plasmodium falciparum. The following applies: hamster, read-out: Ratio IC50. It counts as toxicity, cell-based.
Another data set has as its system Plasmodium berghei. The data set is described as follows: Antimalarial activity against Plasmodium berghei ANKA infected in mouse assessed as reduction in parasitemia at 50 mg/kg/day, po qd administered for 4 days relative to control. It counts as functional. Also on record: Activity: scale not given: the % may be the effect or the level left. A digest of the protocol: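 Mice (n = 3) infected with GFP-transfected P. berghei ANKA; compound in HPMC suspension vehicle given orally once daily at 4, 24, 48 and 72 h after infection. Blood collected day 4 (96 h post-infection); parasitemia by flow cytometry (detection limit 0.1%). Activity = difference in mean % parasitemia between control and treated groups, as % of control.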

Data set [10] has as its target Voltage-gated inwardly rectifying potassium channel KCNH2 (Homo sapiens, UniProt Q12809). Briefly: Inhibition of human ERG channel by patch clamp technique.

pIC50: −log10 of the molar value. Converted amounts (≈) assume the structure as drawn.

Chain of Voltage-gated inwardly rectifying potassium channel KCNH2 (Q12809 whole entry): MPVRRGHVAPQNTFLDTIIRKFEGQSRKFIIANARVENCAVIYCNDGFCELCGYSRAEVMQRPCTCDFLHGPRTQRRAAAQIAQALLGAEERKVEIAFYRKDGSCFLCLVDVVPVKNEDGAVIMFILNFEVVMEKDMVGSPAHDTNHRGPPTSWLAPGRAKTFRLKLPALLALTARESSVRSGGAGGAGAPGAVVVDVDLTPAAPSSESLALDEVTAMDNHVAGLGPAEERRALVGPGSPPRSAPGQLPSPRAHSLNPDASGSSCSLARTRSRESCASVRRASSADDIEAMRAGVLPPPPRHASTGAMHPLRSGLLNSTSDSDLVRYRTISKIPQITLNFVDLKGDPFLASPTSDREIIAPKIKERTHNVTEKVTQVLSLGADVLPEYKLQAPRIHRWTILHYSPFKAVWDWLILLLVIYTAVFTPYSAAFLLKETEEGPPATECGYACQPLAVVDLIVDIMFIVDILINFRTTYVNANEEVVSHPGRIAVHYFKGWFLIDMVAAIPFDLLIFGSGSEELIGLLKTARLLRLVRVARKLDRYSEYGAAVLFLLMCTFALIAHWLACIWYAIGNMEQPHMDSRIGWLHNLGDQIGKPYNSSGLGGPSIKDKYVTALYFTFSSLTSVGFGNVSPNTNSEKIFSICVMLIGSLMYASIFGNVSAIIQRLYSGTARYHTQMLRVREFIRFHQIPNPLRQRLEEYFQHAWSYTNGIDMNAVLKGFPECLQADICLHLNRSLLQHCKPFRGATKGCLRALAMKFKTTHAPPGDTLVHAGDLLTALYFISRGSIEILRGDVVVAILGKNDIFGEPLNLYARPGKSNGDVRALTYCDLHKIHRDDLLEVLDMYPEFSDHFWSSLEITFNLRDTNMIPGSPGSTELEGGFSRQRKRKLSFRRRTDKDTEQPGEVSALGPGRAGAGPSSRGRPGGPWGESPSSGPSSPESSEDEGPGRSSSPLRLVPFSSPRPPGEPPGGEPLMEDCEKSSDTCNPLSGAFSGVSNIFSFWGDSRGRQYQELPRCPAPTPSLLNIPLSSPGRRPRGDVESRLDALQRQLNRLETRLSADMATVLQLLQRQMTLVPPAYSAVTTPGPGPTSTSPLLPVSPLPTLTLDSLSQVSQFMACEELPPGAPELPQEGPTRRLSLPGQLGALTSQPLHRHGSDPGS

In the case of `CS(=O)(=O)c1ccc(-c2cnc3ccc(-c4cccc(C(=O)NCCO)c4)nn23)cc1`, the results for the solubility in data set [1] and in [4] were above 100 µM and above 200 µM, respectively. Further, the Stability entry in the data set on Liver microsome [2], in the data set on Liver microsome [3] and in the data set with Liver was “Unstable” in each case.

As for `CS(=O)(=O)c1ccc(-c2cnc3ccc(-c4cncc(S(C)(=O)=O)c4)nn23)cc1`, the solubility in data set [1] and in data set [4] was below 5 µM throughout. The pIC50 is 7.02 with Plasmodium falciparum [5] and 7.09 with Plasmodium falciparum [6].

Take `CS(=O)(=O)c1ccc(-c2cnc3ccc(-c4cncc(C(F)(F)F)c4)nn23)cc1`: the solubility in data set [1] and in data set [4] was below 5 µM throughout. The pIC50 in the data set on Plasmodium falciparum [5] is 5.98.

For `CS(=O)(=O)c1ccc(-c2cnc3ccc(-c4ccnc(C(F)(F)F)c4)nn23)cc1`, the solubility in data set [1] is below 5 µM; in data set [4], 5.4 µM (≈ 2.26 µg/mL). Besides, the selectivity ratio in data set [7] and in data set [9] was above 1000 in each case. Besides, the Activity result (in the data set with CHO; in data set [8]) was “Non-toxic” in each case. Moreover, the pIC50 was 7.35 with Plasmodium falciparum [5] and 7.59 with Plasmodium falciparum [6].

Turning to `CS(=O)(=O)c1ccc(-c2cnc3ccc(-c4cncc(N)c4)nn23)cc1`, the values for the solubility in [1] and in data set [4] were 15 µM (≈ 5.48 µg/mL) and 174 µM (≈ 63.6 µg/mL), respectively. In addition, the pIC50 was 7.16 in the data set with Plasmodium falciparum [5] and 7.26 in the data set with Plasmodium falciparum [6].

Turning to `CS(=O)(=O)c1cccc(-c2ccc3ncc(-c4ccc(S(C)(=O)=O)nc4)n3n2)c1`, the solubility in [1] and in data set [4] was below 5 µM each time. The pIC50 is 7.92 in the data set on Plasmodium falciparum [5] and 8.00 in the data set on Plasmodium falciparum [6].

Turning to `CS(=O)(=O)c1cccc(-c2ccc3ncc(-c4cncc(S(C)(=O)=O)c4)n3n2)c1`, the solubility in data set [1] was below 5 µM; in [4], 16 µM (≈ 6.86 µg/mL). For the same compound, the pIC50 in the data set on Plasmodium falciparum [5] is 7.24; with Plasmodium falciparum [6], 7.38.

Turning to `CS(=O)(=O)c1cccc(-c2ccc3ncc(-c4ccc(N)nc4)n3n2)c1`, the values for the solubility in data set [1] and in data set [4] were below 5 µM and 192 µM (≈ 70.2 µg/mL), respectively. Besides, the pIC50 with Plasmodium falciparum [5] is 7.64; in the data set on Plasmodium falciparum [6], 7.72.

For the compound `CS(=O)(=O)c1cncc(-c2ccc3ncc(-c4ccc(S(C)(=O)=O)nc4)n3n2)c1`, the results for the solubility in data set [1] and in data set [4] were 13 µM (≈ 5.58 µg/mL) and 52 µM (≈ 22.3 µg/mL), respectively. Moreover, the pIC50 with Plasmodium falciparum [5] is 6.09; in the data set with Plasmodium falciparum [6], 6.21.

Regarding `CS(=O)(=O)c1cncc(-c2ccc3ncc(-c4cncc(S(C)(=O)=O)c4)n3n2)c1`, the solubility in [1] is 53 µM (≈ 22.8 µg/mL); in [4] it was 183 µM (≈ 78.6 µg/mL). Moreover, the figures for the pIC50 with Plasmodium falciparum [5] and in the data set with Plasmodium falciparum [6] were 6.20 and 6.33, respectively.

Consider `CS(=O)(=O)c1cncc(-c2ccc3ncc(-c4ccc(S(=O)(=O)C5CC5)cc4)n3n2)c1`, for which the solubility in data set [1] and in data set [4] was below 5 µM in each case. Moreover, the pIC50 in the data set with Plasmodium falciparum [5] is 6.18; with Plasmodium falciparum [6] it was 6.32.

For `CS(=O)(=O)c1ccc(-c2cnc3ccc(-c4cccc(S(=O)(=O)CCO)c4)nn23)cc1`, the solubility is 8.6 µM (≈ 3.93 µg/mL) in data set [1] and 190 µM (≈ 86.9 µg/mL) in [4]. Further, the pIC50 in the data set on Plasmodium falciparum [5] was 8.66.

As for `CS(=O)(=O)c1ccc(-c2cnc3ccc(-c4cccc(C(=O)N5CCC(O)CC5)c4)nn23)cc1`, the results for the solubility in data set [1] and in data set [4] were 178 µM (≈ 84.8 µg/mL) and above 200 µM, respectively. Moreover, the Stability result with Liver microsome [2], in the data set on Liver microsome [3] and in the data set with Liver was “Stable” in each case. Moreover, in the data set on Plasmodium falciparum [5], the pIC50 was 8.19.

As for `CS(=O)(=O)c1cccc(-c2ccc3ncc(-c4ccc(S(=O)(=O)N5CCNCC5)cc4)n3n2)c1`, the figures for the solubility in [1] and in data set [4] were 162 µM (≈ 80.6 µg/mL) and 166 µM (≈ 82.6 µg/mL), respectively. In addition, the Stability result in the data set on Liver microsome [2], with Liver microsome [3] and in the data set on Liver was “Unstable” each time. Moreover, the pIC50 in the data set with Plasmodium falciparum [5] was 7.85; in the data set with Plasmodium falciparum [6] it was 8.06.

Regarding `C[S+]([O-])c1ccc(-c2cnc3ccc(-c4cccc(S(C)(=O)=O)c4)nn23)cc1` (stereo not drawn), the solubility was found to be 98 µM (≈ 40.3 µg/mL) in [1] and 207 µM (≈ 85.2 µg/mL) in [4]. Further, the Stability entry in the data set on Liver microsome [2], in the data set with Liver microsome [3] and in the data set on Liver was “Stable” each time. The Activity in the data set with Plasmodium berghei amounted to 99.7%. Besides, the MSD in the data set on Plasmodium berghei is 14 days. The same compound gave a pIC50 with Plasmodium falciparum [5] of 8.19.

With `CS(=O)(=O)c1cccc(-c2ccc3ncc(-c4ccc(S(=O)(=O)CCCN)cc4)n3n2)c1`, the solubility was 180 µM (≈ 84.7 µg/mL) in data set [1] and above 200 µM in [4]. For the same compound, the Stability entry with Liver microsome [2], in the data set with Liver microsome [3] and in the data set with Liver was “Stable” throughout. Further, the selectivity ratio in data set [7] and in data set [9] was above 1000 each time. The Activity entry (in the data set on CHO; in [8]) was “Non-toxic” each time. The pIC50 with Plasmodium falciparum [5] was 7.96; with Plasmodium falciparum [6], 8.03.

Regarding `C[S+]([O-])c1cccc(-c2ccc3ncc(-c4ccc(C(N)=O)cc4)n3n2)c1` (stereo not drawn), the solubility in data set [1] was below 5 µM; in data set [4], 112 µM (≈ 42.2 µg/mL). Besides, in the data set with Plasmodium falciparum [5], the pIC50 was 6.99.

For the compound `CS(=O)(=O)c1cncc(-c2cnc3ccc(-c4cccc(S(=O)(=O)C5CC5)c4)nn23)c1`, the solubility in data set [1] is below 5 µM; in data set [4], 18 µM (≈ 8.18 µg/mL). Also, the pIC50 in the data set with Plasmodium falciparum [5] is 7.43; in the data set on Plasmodium falciparum [6], 7.51.

In the case of `CS(=O)(=O)c1ccc(-c2cnc3ccc(-c4cccc(S(=O)(=O)C5CC5)c4)nn23)cn1`, the solubility in data set [1] and in data set [4] was below 5 µM in each case. In addition, the pIC50 in the data set on Plasmodium falciparum [5] was 8.48; in the data set on Plasmodium falciparum [6], 8.70.

Consider `O=S(=O)(c1cccc(-c2ccc3ncc(-c4ccc(-c5nnn[nH]5)cc4)n3n2)c1)C1CC1`, for which the solubility is 183 µM (≈ 81.2 µg/mL) in data set [1] and below 5 µM in data set [4]. The results for the negative logarithm of the IC50 (pIC50) (in data set [10]; in the data set on Plasmodium falciparum [5]; with Plasmodium falciparum [6]) were below 4.48, 7.37 and 7.60, respectively. Besides, the Activity in the data set with Plasmodium berghei is on record as below 40%. Also, the MSD with Plasmodium berghei was determined as 4 days.

Take `NC(=O)c1ccc(-c2cnc3ccc(-c4cccc(S(=O)(=O)C5CC5)c4)nn23)cc1`: the solubility in data set [1] was below 5 µM; in data set [4], 6.3 µM (≈ 2.64 µg/mL). Further, the selectivity ratio in [7] and in data set [9] was above 1000 each time. Besides, the Activity entry (in the data set with CHO; in data set [8]) was “Non-toxic” in each case. Further, the pIC50 with Plasmodium falciparum [5] is 8.82; in the data set on Plasmodium falciparum [6] it was 8.92.

With `CS(=O)(=O)c1cccc(-c2ccc3ncc(-c4ccc(C(=O)N5CCNCC5)cc4)n3n2)c1`, the Stability entry in the data set with Liver microsome [2], in the data set with Liver microsome [3] and in the data set with Liver was “Stable” in each case. Further, the Activity with Plasmodium berghei is listed as below 40%. The MSD in the data set on Plasmodium berghei was determined as 4 days.

`CS(=O)(=O)c1cccc(-c2ccc3ncc(-c4ccc(C(=O)O)cc4)n3n2)c1`: the selectivity ratio in data set [7] and in data set [9] was above 1000 each time. The Activity result (in the data set with CHO; in data set [8]) was “Non-toxic” throughout.

Usually solubility stands for the dissolved amount per volume that the medium holds. Usually pIC50 stands for the negative decadic logarithm of the IC50, by convention in mol/L.
